# Experimental data reported in article PMC11069345 (Bioorganic chemistry, 2024).
# Like-named read-outs stand apart in the source and are kept apart here.
# Columns and labels:
# [1] = biological target: T1, ABCG2 (BCRP) (Homo sapiens, UniProt Q9UNQ0)
# T1 sequence (Q9UNQ0 1-655): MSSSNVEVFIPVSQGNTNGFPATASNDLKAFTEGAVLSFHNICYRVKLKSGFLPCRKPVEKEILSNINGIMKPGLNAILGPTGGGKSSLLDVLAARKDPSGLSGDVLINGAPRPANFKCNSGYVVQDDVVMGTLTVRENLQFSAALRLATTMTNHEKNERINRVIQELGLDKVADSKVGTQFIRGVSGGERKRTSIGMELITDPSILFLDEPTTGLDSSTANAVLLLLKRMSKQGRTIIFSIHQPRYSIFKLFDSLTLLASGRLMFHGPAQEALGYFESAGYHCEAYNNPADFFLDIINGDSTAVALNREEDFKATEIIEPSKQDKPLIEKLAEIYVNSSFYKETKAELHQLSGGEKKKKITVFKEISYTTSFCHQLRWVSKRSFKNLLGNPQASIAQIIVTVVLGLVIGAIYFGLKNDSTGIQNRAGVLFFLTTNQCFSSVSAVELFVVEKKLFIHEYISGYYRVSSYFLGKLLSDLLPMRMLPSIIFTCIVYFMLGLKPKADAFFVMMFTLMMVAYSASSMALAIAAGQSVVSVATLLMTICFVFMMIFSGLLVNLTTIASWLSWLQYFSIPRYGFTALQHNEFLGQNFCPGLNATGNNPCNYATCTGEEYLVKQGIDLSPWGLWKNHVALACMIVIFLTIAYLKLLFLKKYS
# [2] = system: ABCG2 mRNA expression; assay: mRNA expression levels by qPCR in HEK293-ABCG2 cells; type: cell-based, human; settings: 50 μM, 72 h
# [3] = biological target: T2, ABCB1 (P-gp) (Homo sapiens, UniProt P08183)
# T2 sequence (P08183 whole entry): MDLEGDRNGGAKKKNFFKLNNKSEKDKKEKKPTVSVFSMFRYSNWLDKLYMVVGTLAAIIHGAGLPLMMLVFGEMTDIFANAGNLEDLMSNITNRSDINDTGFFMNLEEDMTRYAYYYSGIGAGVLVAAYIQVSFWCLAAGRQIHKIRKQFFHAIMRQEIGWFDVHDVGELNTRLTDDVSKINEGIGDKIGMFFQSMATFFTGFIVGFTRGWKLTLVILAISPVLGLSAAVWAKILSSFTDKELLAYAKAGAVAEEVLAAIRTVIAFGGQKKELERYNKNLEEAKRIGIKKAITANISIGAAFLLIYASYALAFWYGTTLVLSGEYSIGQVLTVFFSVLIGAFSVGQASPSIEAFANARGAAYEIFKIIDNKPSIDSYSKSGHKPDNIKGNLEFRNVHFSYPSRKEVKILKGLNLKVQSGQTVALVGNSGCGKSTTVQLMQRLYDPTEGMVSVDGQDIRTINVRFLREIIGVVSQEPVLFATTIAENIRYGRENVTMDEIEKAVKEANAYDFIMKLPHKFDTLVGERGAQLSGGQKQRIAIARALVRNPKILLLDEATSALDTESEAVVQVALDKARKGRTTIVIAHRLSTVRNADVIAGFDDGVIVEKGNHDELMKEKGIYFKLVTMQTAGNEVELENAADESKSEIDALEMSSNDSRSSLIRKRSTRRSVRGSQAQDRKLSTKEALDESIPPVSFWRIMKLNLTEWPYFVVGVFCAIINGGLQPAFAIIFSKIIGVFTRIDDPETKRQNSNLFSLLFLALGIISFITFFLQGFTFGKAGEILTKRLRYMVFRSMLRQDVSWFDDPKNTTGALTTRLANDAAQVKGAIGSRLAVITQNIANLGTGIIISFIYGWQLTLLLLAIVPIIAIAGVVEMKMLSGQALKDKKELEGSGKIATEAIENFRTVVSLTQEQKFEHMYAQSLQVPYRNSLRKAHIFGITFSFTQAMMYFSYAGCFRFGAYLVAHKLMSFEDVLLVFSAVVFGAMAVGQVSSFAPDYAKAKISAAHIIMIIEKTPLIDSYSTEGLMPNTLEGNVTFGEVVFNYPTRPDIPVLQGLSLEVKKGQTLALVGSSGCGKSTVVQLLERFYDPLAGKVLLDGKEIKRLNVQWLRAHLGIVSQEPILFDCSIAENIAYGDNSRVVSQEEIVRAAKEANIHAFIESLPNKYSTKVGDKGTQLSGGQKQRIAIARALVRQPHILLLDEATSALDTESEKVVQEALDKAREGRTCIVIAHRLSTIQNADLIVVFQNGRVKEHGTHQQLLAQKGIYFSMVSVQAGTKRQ
# [4] = system: HEK293-ABCG2 cells; assay: Chemosensitization assay, co-treatment with SN-38, MTT, 72 h; type: cell-based, human; settings: co-treatment with SN-38 0.05 μM, 11 at saturating concentration, Ko143 at 0.5 μM
# [5] = system: HEK293 and HEK293-ABCG2 cells; assay: Cell viability MTT assay, 72 h; type: cell-based, human
# Summary of the method: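 Parental HEK293 and HEK293-ABCG2 cells were seeded at 1.5×10^4 cells/well, left overnight, then exposed to test compound at 0.19–100 μM for 72 h at 37 °C under 5% CO2. Medium was replaced with 0.5 mg mL−1 MTT for 4 h. Formazan was dissolved in DMSO/ethanol (1:1) and absorbance read at 570 nm.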
# [6] = biological target: T3, ABCC1 (MRP1) (Homo sapiens, UniProt P33527)
# T3 sequence (P33527 whole entry): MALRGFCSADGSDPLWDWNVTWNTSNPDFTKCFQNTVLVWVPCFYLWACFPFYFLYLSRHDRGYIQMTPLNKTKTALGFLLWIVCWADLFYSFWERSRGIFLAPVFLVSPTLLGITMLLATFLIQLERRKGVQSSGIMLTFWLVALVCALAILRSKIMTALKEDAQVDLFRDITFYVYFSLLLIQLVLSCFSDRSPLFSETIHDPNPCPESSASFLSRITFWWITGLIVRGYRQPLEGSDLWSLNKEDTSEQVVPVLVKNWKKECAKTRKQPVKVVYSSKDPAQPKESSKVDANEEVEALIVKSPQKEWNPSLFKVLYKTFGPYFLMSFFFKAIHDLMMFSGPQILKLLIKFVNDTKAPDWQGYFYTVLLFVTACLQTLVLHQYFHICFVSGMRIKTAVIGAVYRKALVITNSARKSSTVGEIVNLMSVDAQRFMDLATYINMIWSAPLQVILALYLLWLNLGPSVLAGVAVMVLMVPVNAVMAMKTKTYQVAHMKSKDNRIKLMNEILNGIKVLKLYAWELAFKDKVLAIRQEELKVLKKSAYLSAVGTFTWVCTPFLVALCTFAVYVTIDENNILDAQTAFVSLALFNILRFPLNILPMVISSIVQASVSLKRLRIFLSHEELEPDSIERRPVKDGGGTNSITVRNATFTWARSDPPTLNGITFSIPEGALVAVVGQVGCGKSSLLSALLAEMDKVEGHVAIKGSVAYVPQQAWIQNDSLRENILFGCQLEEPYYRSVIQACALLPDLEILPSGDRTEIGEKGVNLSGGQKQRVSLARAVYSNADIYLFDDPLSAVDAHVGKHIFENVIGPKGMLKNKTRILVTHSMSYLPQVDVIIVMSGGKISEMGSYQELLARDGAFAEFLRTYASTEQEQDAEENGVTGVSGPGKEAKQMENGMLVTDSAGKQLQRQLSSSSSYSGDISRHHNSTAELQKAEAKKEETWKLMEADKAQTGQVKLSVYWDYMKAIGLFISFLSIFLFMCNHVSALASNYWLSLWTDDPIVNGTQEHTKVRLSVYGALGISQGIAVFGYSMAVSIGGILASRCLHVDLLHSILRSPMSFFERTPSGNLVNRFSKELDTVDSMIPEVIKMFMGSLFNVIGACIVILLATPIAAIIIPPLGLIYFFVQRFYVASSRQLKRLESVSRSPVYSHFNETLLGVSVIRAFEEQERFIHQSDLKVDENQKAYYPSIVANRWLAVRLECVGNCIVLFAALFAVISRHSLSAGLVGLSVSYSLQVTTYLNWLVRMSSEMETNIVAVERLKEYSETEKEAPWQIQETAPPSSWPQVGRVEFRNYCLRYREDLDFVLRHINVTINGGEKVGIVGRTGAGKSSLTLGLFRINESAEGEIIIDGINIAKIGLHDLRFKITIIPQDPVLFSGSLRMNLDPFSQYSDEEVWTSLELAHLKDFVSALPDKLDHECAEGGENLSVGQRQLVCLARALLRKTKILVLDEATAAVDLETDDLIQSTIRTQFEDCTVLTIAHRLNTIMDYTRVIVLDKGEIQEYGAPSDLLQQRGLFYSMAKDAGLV
# [7] = biological target: T4, ABCG2 (Homo sapiens, UniProt Q9UNQ0); type: biochemical
# T4 sequence (Q9UNQ0 1-655): T1 sequence (Q9UNQ0 1-655)
# [8] = cited from earlier work
# [9] = biological target: T4, ABCG2; settings: cited from earlier work
# [10] = biological target: T1, ABCG2 (BCRP); settings: for Inhibition (% ± SD) ABCG2 (BCRP) 10 μM: 10 μM compound; for Inhibition (% ± SD) ABCG2 (BCRP) 10 μM / Inhibition (% ± SD) ABCG2 (BCRP) 50 μM: mitoxantrone 5 μM, 30 min, relative to Ko143 0.5 μM (100%); for Inhibition (% ± SD) ABCG2 (BCRP) 50 μM: 50 μM compound
# [11] = biological target: T3, ABCC1 (MRP1); assay: Transport inhibition assay: calcein-AM in BHK21-ABCC1 cells, flow cytometry; settings: for Inhibition (% ± SD) ABCC1 (MRP1) 10 μM: 10 μM compound; for Inhibition (% ± SD) ABCC1 (MRP1) 10 μM / Inhibition (% ± SD) ABCC1 (MRP1) 50 μM: calcein-AM 0.15 μM, relative to verapamil 30 μM (100%); for Inhibition (% ± SD) ABCC1 (MRP1) 50 μM: 50 μM compound
# [12] = biological target: T2, ABCB1 (P-gp); assay: Transport inhibition assay: rhodamine 123 in NIH3T3-ABCB1 cells, flow cytometry; settings: for Inhibition (% ± SD) ABCB1 (P-gp) 10 μM: 10 μM compound; for Inhibition (% ± SD) ABCB1 (P-gp) 10 μM / Inhibition (% ± SD) ABCB1 (P-gp) 50 μM: rhodamine 123 5 μM, relative to GF120918 0.5 μM (100%); for Inhibition (% ± SD) ABCB1 (P-gp) 50 μM: 50 μM compound
# [13] = human, probe mitoxantrone (5 μM)
structure (smiles),measurement,setting,value
C=CCc1ccc(O)c(-c2cc(CC=C)ccc2OC)c1 [Compound 11],Extent of ABCG2 inhibition (partial or complete inhibitor),[1],complete ABCG2 inhibitor
same,IC50,[1],9.5 µM
same,Inhibition (% ± SD) ABCG2 (BCRP) 10 μM,[1],62.0 ± 11.9%
same,Type of inhibition (Lineweaver-Burk plot),[1],mixed type of inhibition
same,Effect on mRNA ABCG2 expression levels,[2],did not significantly affect the transcriptional levels of ABCG2
same,Inhibition (% ± SD) ABCB1 (P-gp) 10 μM,[3],−0.7 ± 1.2%
same,Inhibition (% ± SD) ABCB1 (P-gp) 50 μM,[3],2.8 ± 3.8%
same,Reversion of ABCG2-mediated resistance to SN-38 (cell viability),[4],completely revert the MDR phenotype mediated by ABCG2
same,Concentration with cytotoxic effect,"[5]; 0.19 – 100 μM tested, HEK293 and HEK293-ABCG2",> 100 µM
same,IG50 (concentration that reduces 50% of the cell viability),[5]; estimated,> 100 µM
same,Inhibition (% ± SD) ABCC1 (MRP1) 10 μM,[6],4.9 ± 7.0%
same,Inhibition (% ± SD) ABCC1 (MRP1) 50 μM,[6],11.5 ± 5.8%
same,Stimulation of ABCG2 ATPase activity,[7],~ 60%
same,Inhibition of ABCG2 ATPase activity,[7]; 50 µM,~ 30%
C=CCc1ccc(OC)c(-c2cc(CC=C)ccc2OC)c1 [Compound 12],Inhibition (% ± SD) ABCG2 (BCRP) 10 μM,[1],5.9 ± 10.9%
same,Inhibition (% ± SD) ABCG2 (BCRP) 50 μM,[1],32.8 ± 5.5%
same,Inhibition (% ± SD) ABCB1 (P-gp) 10 μM,[3],−1.1 ± 1.5%
same,Inhibition (% ± SD) ABCB1 (P-gp) 50 μM,[3],−0.5 ± 2.1%
same,Inhibition (% ± SD) ABCC1 (MRP1) 10 μM,[6],2.6 ± 1.8%
same,Inhibition (% ± SD) ABCC1 (MRP1) 50 μM,[6],9.1 ± 3.3%
"COc1ccc2c3c([nH]c2c1)[C@H](CC(C)C)N1C(=O)[C@H](CCC(=O)OC(C)(C)C)NC(=O)[C@@H]1C3 [Ko143, reference compound]",Reversion of ABCG2-mediated resistance to SN-38 (cell viability),[4],same percentage of cell viability as the observed for HEK293 cells exposed to SN-38 alone
same,IG50 (cytotoxicity),[8],18 to 34 µM
C=CCc1ccc(O)c(-c2ccc(O)c(CC=C)c2)c1 [honokiol],Transport by ABCG2 (substrate),[9],substrates of ABCG2
CCCc1ccc(O)c(-c2cc(CCC)ccc2O)c1 [Compound 14],Inhibition (% ± SD) ABCG2 (BCRP) 10 μM,[10],1.8 ± 1.7%
same,Inhibition (% ± SD) ABCG2 (BCRP) 50 μM,[10],19.5 ± 4.5%
same,Inhibition (% ± SD) ABCC1 (MRP1) 10 μM,[11],5.6 ± 5.5%
same,Inhibition (% ± SD) ABCC1 (MRP1) 50 μM,[11],16.0 ± 10.7%
same,Inhibition (% ± SD) ABCB1 (P-gp) 10 μM,[12],0.5 ± 0.9%
same,Inhibition (% ± SD) ABCB1 (P-gp) 50 μM,[12],−6.4 ± 0.3%
CCCc1ccc(O)c(-c2cc(CCC)ccc2OC)c1 [Compound 15],Inhibition (% ± SD) ABCG2 (BCRP) 10 μM,[10],1.1 ± 5.4%
same,Inhibition (% ± SD) ABCG2 (BCRP) 50 μM,[10],20.4 ± 1.7%
same,Inhibition (% ± SD) ABCC1 (MRP1) 10 μM,[11],4.3 ± 3.9%
same,Inhibition (% ± SD) ABCC1 (MRP1) 50 μM,[11],5.8 ± 4.1%
same,Inhibition (% ± SD) ABCB1 (P-gp) 10 μM,[12],0.2 ± 0.8%
same,Inhibition (% ± SD) ABCB1 (P-gp) 50 μM,[12],2.0 ± 1.9%
C=CCc1ccc(O)c(-c2cc(CC=C)ccc2O)c1 [magnolol],Transport by ABCG2 (substrate),[9],substrates of ABCG2
"C=CCc1ccc(OC)c(-c2cc(CC=C)cc(O)c2O)c1 [Compound 13, 5,5’-diallyl-2’-methoxy-[1,1’-biphenyl]-2,3-diol]","inhibition at 30 min, 10 μM",[10]; [13],4 ± 4.4%
same,"inhibition at 30 min, 50 μM",[10]; [13],19.5 ± 4.4%
same,"inhibition at 30 min, 10 μM",[11]; probe calcein-AM (0.15 μM),2.9 ± 4.3%
same,"inhibition at 30 min, 50 μM",[11]; probe calcein-AM (0.15 μM),4.7 ± 6.4%
same,"inhibition at 30 min, 10 μM",[12]; probe rhodamine 123 (5 μM),1.1 ± 4.6%
same,"inhibition at 30 min, 50 μM",[12]; probe rhodamine 123 (5 μM),-1.2 ± 1.8%
